Data set [1] in a line: Rf is the resistance factor and is the ratio of the IC50 on the resistant cell line over the IC50 on the parental COR-L23/P cell line. The settings on record: human. A digest of the protocol:
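Resistance factor computed as IC50 in COR-L23/R (MRP-overexpressing) divided by IC50 in COR-L23/P. Both IC50s come from a 5-6 day sulforhodamine B proliferation assay.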

Data set [2] concerns NCI-H69. Nature of the data set: Rf is the resistance factor and is the ratio of the IC50 on the resistant cell line over the IC50 on the parental H69/P cell line. Type of data set: functional, Homo sapiens. An outline of the steps: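 Resistance factor computed as IC50 in H69/LX4 (Pgp-overexpressing) divided by IC50 in H69/P. Both IC50s come from a 5-6 day Alamar Blue proliferation assay.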

Data set [3] relates to COR-L23. As to the kind of experiment: Cytotoxicity measured using the COR-L23 parental (COR-L23/P) human non small cell lung carcinoma cell line. Type of data set: functional, cell-based. A digest of the protocol:
(§1)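 COR-L23/P (parental) or COR-L23/R (MRP-overexpressing) human NSCLC cells; compound added, then 5-6 days incubation; proliferation read by sulforhodamine B staining.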

The test system of data set [4] is COR-L23. As to the kind of experiment: Cytotoxicity measured with the drug resistant human non small cell lung carcinoma cell line COR-L23 (COR-L23/R) which over expresses multidrug resistance associated with protein(MRP). Type of data set: functional, cell-based. A digest of the protocol: as §1
For data set [5], the system named is NCI-H69. Nature of the data set: Cytotoxicity measured using the drug resistant, P-glycoprotein (Pgp) expressing human small cell lung carcinoma cell line H69/LX4. The data set is classed as functional, cell-based. An outline of the steps:
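H69/P (parental) or H69/LX4 (P-glycoprotein-overexpressing) human SCLC cells; compound added, then 5-6 days incubation; proliferation read with Alamar Blue.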

Data set [6] relates to Mus musculus. Nature of the data set: pharmacokinetics in female BALB/c mice measured as AUC after 20 mg/kg iv administration. Type of data set: ADME, organism-based. More on the design: dose 20 mg/kg, route intravenous. The settings on record: in vivo. An outline of the steps: (§2)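 Female Balb/c mice dosed intravenously at 20 or 50 mg/kg. Blood taken by cardiac puncture under anaesthesia into heparinized syringes at times from 2 min to 24 h. Plasma prepared by centrifugation and drug measured by HPLC; plasma PK parameters derived.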

The test system of data set [7] is Mus musculus. As to the kind of experiment: pharmacokinetics in female BALB/c mice measured as AUC after 50 mg/kg iv administration. As to conditions: in vivo. The arrangement: dose 50 mg/kg, route intravenous. The data set is classed as ADME, organism-based. A digest of the protocol: as §2
In data set [8] the test system is Mus musculus. Nature of the data set: pharmacokinetics in female BALB/c mice measured as AUC after 50 mg/kg Preoral administration. The arrangement: dose 50 mg/kg. As to conditions: in vivo, po. The data set is classed as ADME, organism-based. A digest of the protocol:
(§3)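 Female Balb/c mice given 50 mg/kg by oral gavage. Blood taken by cardiac puncture under anaesthesia into heparinized syringes at 2 min-24 h. Plasma analyzed by HPLC; plasma PK parameters derived, with oral bioavailability relative to iv dosing.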

Data set [9] can be described thus: pharmacokinetics in female BALB/c mice measured as Cl after 20 mg/kg iv administration. The data set is classed as ADME, organism-based. The arrangement: dose 20 mg/kg, route intravenous. As to conditions: mouse, in vivo. A digest of the protocol: as §2
Data set [10] is described as follows: pharmacokinetics in female BALB/c mice measured as Cmax after 20 mg/kg iv administration. Type of data set: ADME, organism-based. More on the design: dose 20 mg/kg, route intravenous. As to conditions: mouse, in vivo. An outline of the steps:
as §2

Data set [11] in a line: pharmacokinetics in female BALB/c mice measured as Cmax after 50 mg/kg iv administration. The data set is classed as ADME, organism-based. The arrangement: dose 50 mg/kg, route intravenous. The settings on record: mouse, in vivo. An outline of the steps: as §2
Data set [12] is described as follows: pharmacokinetics in female BALB/c mice measured as Cmax after 50 mg/kg Preoral administration. Type of data set: ADME, organism-based. More on the design: route oral, dose 50 mg/kg. As to conditions: mouse, in vivo, po. An outline of the steps:
as §3

Data set [13] in a line: pharmacokinetics in female BALB/c mice measured as bioavailability (F) after 50 mg/kg peroral administration. The data set is classed as ADME, organism-based. As to conditions: mouse, in vivo, po. An outline of the steps: as §3
Data set [14] is described as follows: pharmacokinetics in female BALB/c mice measured as Cl after 50 mg/kg iv administration. Type of data set: ADME, organism-based. The arrangement: dose 50 mg/kg, route intravenous. The settings on record: mouse, in vivo. An outline of the steps:
as §2

A short description of data set [15]: pharmacokinetics in female BALB/c mice measured as Kel after 20 mg/kg iv administration. The data set is classed as ADME, organism-based. More on the design: dose 20 mg/kg, route intravenous. As to conditions: mouse, in vivo. A digest of the protocol: as §2
Data set [16] is described as follows: pharmacokinetics in female BALB/c mice measured as Kel after 50 mg/kg iv administration. Type of data set: ADME, organism-based. The arrangement: dose 50 mg/kg, route intravenous. The settings on record: mouse, in vivo. An outline of the steps: as §2
A short description of data set [17]: pharmacokinetics in female BALB/c mice measured as Kel after 50 mg/kg Preoral administration. Type of data set: ADME, organism-based. More on the design: dose 50 mg/kg. As to conditions: mouse, in vivo, po. A digest of the protocol: as §3
A short description of data set [18]: pharmacokinetics in female BALB/c mice measured as Vss after 20 mg/kg iv administration. Type of data set: ADME, organism-based. More on the design: dose 20 mg/kg, route intravenous. The settings on record: mouse, in vivo, read-out: Vss. An outline of the steps: as §2
Data set [19] can be described thus: pharmacokinetics in female BALB/c mice measured as Vss after 50 mg/kg iv administration. Type of data set: ADME, organism-based. More on the design: dose 50 mg/kg, route intravenous. As to conditions: mouse, in vivo, read-out: Vss. A digest of the protocol:
as §2

Consider one molecule from ChEMBL document CHEMBL1135980, “Novel angular benzophenazines: dual topoisomerase I and topoisomerase II inhibitors as potential anticancer agents” (J Med Chem, 2002).

As usually defined, the IC50 is the concentration that gives 50% inhibition. By clearance is commonly meant the volume of plasma or blood freed of the substance per unit of time. Low readings indicate a low capacity for elimination, high ones a high capacity for elimination. In general, Cmax refers to the highest concentration seen after dosing. Broadly, the bioavailability is the share of a dose that reaches the circulation, judged against a reference dose that is usually intravenous. Turning to `COc1cccc2c1ccc1nc3cccc(C(=O)N[C@H](C)CN(C)C)c3nc12`, the Rf (in [1]; in the data set on NCI-H69 [2]) was 1.2 in each case. Further, the 50% inhibitory concentration (IC50) in the data set with COR-L23 [3] was 10.1 nM; in the data set with COR-L23 [4] it was 12.1 nM; in the data set on NCI-H69 [5] it was 29 nM. The AUC with Mus musculus [6] was determined as 64 ug min m-1; in the data set with Mus musculus [7], 156 ug min m-1; with Mus musculus [8], 114 ug min m-1. The clearance in [9] was found to be 6.3 mL/min; in [14], 6.4 mL/min. Also, the highest concentration (Cmax) turned out to be 800 ng/mL in [10], 2900 ng/mL in data set [11] and 350 ng/mL in data set [12]. The bioavailability in data set [13] was determined as 72%. Further, the k el in data set [15] is 7.33e-05 s⁻¹; in data set [16] it was 5e-05 s⁻¹; in data set [17], 3.33e-05 s⁻¹. Also, the Vd in data set [18] was determined as 1.3 L; in [19] it was 1.9 L.
